Measured values published in ChEMBL document CHEMBL1250528 (J Med Chem, 2010).

What was measured:
[1] = Permeability of the compound in human Caco-2 cells; type: ADME, cell-based; details: read-out: permeability
[2] = Oral bioavailability in BALB/c mouse at 10 mg/kg; type: ADME, organism-based; details: in vivo
In short: (§1)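 Male BALB/c mice (20-25 g), fasted overnight. IV bolus 5 mg/kg in 20% NMP/35% PEG 400/10% PG/35% water; oral gavage 10 mg/kg in PEG 400. Retro-orbital blood at 0.05 (iv only), 0.25, 0.5, 1, 3, 6, 8 and 24 h; three mice per time point, giving a composite profile. Plasma analysed by LC/MS/MS.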

[3] = Cmax in BALB/c mouse at 5 mg/kg, iv and 10 mg/kg, po; type: ADME, organism-based; details: in vivo; in short: as §1
Hepatocyte [4] = assay: Metabolic stability in human hepatocytes assessed as metabolic rate per million cells; type: ADME, cell-based
[5] = Tmax in BALB/c mouse at 5 mg/kg, iv and 10 mg/kg, po; type: ADME, organism-based; details: in vivo; in short: as §1
[6] = Half life in BALB/c mouse at 5 mg/kg, iv and 10 mg/kg, po; type: ADME, organism-based; details: in vivo; in short: as §1
[7] = Mean residence time in BALB/c mouse at 5 mg/kg, iv and 10 mg/kg, po; type: ADME, organism-based; details: in vivo; in short: as §1
[8] = Clearance in BALB/c mouse at 5 mg/kg, iv and 10 mg/kg, po; type: ADME, organism-based; details: in vivo; in short: as §1
[9] = Volume of distribution at steady state in BALB/c mouse at 5 mg/kg, iv and 10 mg/kg, po; type: ADME, organism-based; details: in vivo, read-out: Vdss; in short: as §1
[10] = AUC (0 to 8 hrs) in BALB/c mouse at 5 mg/kg, iv and 10 mg/kg, po; type: ADME, organism-based; details: plasma; in short: as §1
[11] = Oral bioavailability in Sprague-Dawley rat at 10 mg/kg; type: ADME, organism-based; details: in vivo
In short: (§2)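 Male Sprague-Dawley rats (250-300 g), fasted overnight. IV bolus 2.5 mg/kg in 25% NMP/33% PEG 400/9% PG/33% water; oral gavage 10 mg/kg in PEG 400. Blood sampled at 0.05 (iv only), 0.25, 0.5, 1, 3, 6, 8 and 24 h post dose; composite profile. Plasma stored at -20 °C, then analysed by LC/MS/MS.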

[12] = Cmax in Sprague-Dawley rat at 2.5 mg/kg, iv and 10 mg/kg, po; type: ADME, organism-based; details: in vivo; in short: as §2
[13] = Tmax in Sprague-Dawley rat at 2.5 mg/kg, iv and 10 mg/kg, po; type: ADME, organism-based; details: in vivo; in short: as §2
[14] = Half life in Sprague-Dawley rat at 2.5 mg/kg, iv and 10 mg/kg, po; type: ADME, organism-based; details: in vivo; in short: as §2
[15] = Mean residence time in Sprague-Dawley rat at 2.5 mg/kg, iv and 10 mg/kg, po; type: ADME, organism-based; details: in vivo; in short: as §2
[16] = Clearance in Sprague-Dawley rat at 2.5 mg/kg, iv and 10 mg/kg, po; type: ADME, organism-based; details: in vivo; in short: as §2
[17] = Volume of distribution at steady state in Sprague-Dawley rat at 2.5 mg/kg, iv and 10 mg/kg, po; type: ADME, organism-based; details: in vivo, read-out: Vdss; in short: as §2
[18] = AUC (0 to 24 hrs) in Sprague-Dawley rat at 2.5 mg/kg, iv and 10 mg/kg, po; type: ADME, organism-based; details: plasma; in short: as §2
[19] = Metabolic stability in mouse liver microsomes assessed as metabolic rate; type: ADME, Microsome
Liver microsomes [20] = assay: Metabolic stability in rat liver microsomes assessed as metabolic rate; type: ADME, Microsome
Liver microsomes [21] = assay: Metabolic stability in human liver microsomes assessed as metabolic rate; type: ADME, Microsome
[22] = Metabolic stability in mouse hepatocytes assessed as metabolic rate per million cells; type: ADME, cell-based, Hepatocyte
Hepatocyte [23] = assay: Metabolic stability in rat hepatocytes assessed as metabolic rate per million cells; type: ADME, cell-based

CCNC(=O)c1cn2ncnc(Nc3cc(C(=O)NOC)ccc3C)c2c1C
Papp [1]: 0.5 ×10⁻⁶ cm/s

CCCNC(=O)c1cn2ncnc(Nc3cc(C(=O)NC4CC4)ccc3C)c2c1C [BMS-582949]
bioavailability [2]: 90%
Cmax [3]: 15.3 µM
Papp [1]: 9.1 ×10⁻⁶ cm/s
Stability (Hepatocyte [4]): 0.015 nmol/min/million cells
Tmax [5]: 1 h
half-life [6]: 2.6 h
MRT [7]: 3.3 h
clearance [8]: 4.4 mL/min/kg
Vd [9]: 0.9 L/kg
AUC(0-t) [10]: 75.5 µM·h
bioavailability [11]: 60%
Cmax [12]: 7 µM
Tmax [13]: 1.5 h
half-life [14]: 4 h
MRT [15]: 3.4 h
clearance [16]: 5.4 mL/min/kg
Vd [17]: 1.1 L/kg
AUC(0-t) [18]: 45.4 µM·h
Stability [19]: 0.011 nmol/min/mg
Stability (Liver microsomes [20]): 0.008 nmol/min/mg
Stability (Liver microsomes [21]): 0.013 nmol/min/mg
Stability [22]: 0.006 nmol/min/million cells
Stability (Hepatocyte [23]): 0.015 nmol/min/million cells
